Reference: ChEMBL document CHEMBL4330096, “Discovery of potent and selective 5-azaindazole inhibitors of leucine-rich repeat kinase 2 (LRRK2) - Part 1” (Bioorg Med Chem Lett, 2019)

Legend:
[1] = biological target: T1, Serine/threonine-protein kinase Chk1 (Homo sapiens) (UniProt O14757); experiment: Inhibition of CHK1 (unknown origin) at 1 uM relative to control
T1 sequence (whole entry): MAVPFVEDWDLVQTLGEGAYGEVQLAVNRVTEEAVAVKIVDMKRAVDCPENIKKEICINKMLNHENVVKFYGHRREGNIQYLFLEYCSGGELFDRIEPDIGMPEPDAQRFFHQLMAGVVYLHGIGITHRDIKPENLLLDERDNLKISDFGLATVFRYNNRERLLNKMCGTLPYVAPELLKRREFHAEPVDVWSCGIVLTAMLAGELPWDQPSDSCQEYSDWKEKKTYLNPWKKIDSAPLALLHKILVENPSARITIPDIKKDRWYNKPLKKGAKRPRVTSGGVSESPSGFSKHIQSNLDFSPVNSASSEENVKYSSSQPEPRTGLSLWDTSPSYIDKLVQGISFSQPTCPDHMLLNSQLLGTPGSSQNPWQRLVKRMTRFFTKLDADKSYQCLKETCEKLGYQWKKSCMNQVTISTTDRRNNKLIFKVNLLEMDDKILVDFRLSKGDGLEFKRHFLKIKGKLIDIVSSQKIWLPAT
In short: (§1)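 Single-point screen of each compound against a panel of 59 protein kinases, at 1 or 10 μM. The panel data are also summarised as a rescaled geometric mean selectivity score.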

[2] = biological target: Mitogen-activated protein kinase 3 (Homo sapiens) (UniProt P27361); experiment: Inhibition of ERK1 (unknown origin) at 1 uM relative to control; in short: as §1
[3] = biological target: Homeodomain-interacting protein kinase 2 (Homo sapiens) (UniProt Q9H2X6); experiment: Inhibition of HIPK2 (unknown origin) at 1 uM relative to control; in short: as §1
[4] = biological target: T2, Inhibitor of nuclear factor kappa-B kinase subunit beta (Homo sapiens) (UniProt O14920); experiment: Inhibition of IKKb (unknown origin) at 1 uM relative to control; in short: as §1
T2 sequence (whole entry): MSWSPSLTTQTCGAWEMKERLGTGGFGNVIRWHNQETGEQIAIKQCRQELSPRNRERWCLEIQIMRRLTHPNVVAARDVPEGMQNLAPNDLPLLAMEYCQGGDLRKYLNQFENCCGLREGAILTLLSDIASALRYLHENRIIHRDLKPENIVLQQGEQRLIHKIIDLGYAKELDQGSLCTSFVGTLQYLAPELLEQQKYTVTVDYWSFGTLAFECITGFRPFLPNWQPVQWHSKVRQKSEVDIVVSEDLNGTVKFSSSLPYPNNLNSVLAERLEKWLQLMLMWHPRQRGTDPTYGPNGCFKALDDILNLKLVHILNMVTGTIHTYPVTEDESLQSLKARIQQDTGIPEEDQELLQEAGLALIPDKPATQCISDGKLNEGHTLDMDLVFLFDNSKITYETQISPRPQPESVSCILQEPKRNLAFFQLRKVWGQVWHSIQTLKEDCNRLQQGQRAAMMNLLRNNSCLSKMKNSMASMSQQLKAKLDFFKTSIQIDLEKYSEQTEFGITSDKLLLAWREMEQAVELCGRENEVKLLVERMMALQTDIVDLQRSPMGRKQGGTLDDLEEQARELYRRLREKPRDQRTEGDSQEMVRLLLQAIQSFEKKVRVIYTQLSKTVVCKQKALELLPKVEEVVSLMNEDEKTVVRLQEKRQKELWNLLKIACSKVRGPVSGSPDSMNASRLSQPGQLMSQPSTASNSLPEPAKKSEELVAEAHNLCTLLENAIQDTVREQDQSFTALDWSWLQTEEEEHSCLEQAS

[5] = biological target: Mitogen-activated protein kinase 8 (Homo sapiens) (UniProt P45983); experiment: Inhibition of JNK1 (unknown origin) at 1 uM relative to control; in short: as §1
[6] = biological target: T3, Serine/threonine-protein kinase 3 (Homo sapiens) (UniProt Q13188); experiment: Inhibition of MST2 (unknown origin) at 1 uM relative to control
T3 sequence (whole entry): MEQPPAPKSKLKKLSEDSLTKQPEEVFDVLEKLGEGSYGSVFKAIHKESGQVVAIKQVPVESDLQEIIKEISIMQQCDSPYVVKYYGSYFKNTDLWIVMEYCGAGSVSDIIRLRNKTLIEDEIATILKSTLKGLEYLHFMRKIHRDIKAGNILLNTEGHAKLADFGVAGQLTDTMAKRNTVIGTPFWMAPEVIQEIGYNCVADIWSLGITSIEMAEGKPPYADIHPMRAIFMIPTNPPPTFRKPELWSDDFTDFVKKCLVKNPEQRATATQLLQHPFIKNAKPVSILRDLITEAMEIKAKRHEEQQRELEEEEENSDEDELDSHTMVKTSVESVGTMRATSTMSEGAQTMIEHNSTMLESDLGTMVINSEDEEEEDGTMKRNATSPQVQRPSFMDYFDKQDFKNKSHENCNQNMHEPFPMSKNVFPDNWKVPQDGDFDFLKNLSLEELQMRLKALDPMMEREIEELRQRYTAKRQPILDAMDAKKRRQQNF
In short: (§2)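 Single-concentration screen of each compound against a 59-protein-kinase panel, run at 10 µM or 1 µM. Activity relative to control is shown as a heat map across the panel.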

[7] = biological target: Serine/threonine-protein kinase Nek6 (Homo sapiens) (UniProt Q9HC98); experiment: Inhibition of NEK6 (unknown origin) at 1 uM relative to control; in short: as §2
[8] = biological target: T4, Protein kinase C zeta type (Homo sapiens) (UniProt Q05513); experiment: Inhibition of PKCz (unknown origin) at 1 uM relative to control; in short: as §2
T4 sequence (whole entry): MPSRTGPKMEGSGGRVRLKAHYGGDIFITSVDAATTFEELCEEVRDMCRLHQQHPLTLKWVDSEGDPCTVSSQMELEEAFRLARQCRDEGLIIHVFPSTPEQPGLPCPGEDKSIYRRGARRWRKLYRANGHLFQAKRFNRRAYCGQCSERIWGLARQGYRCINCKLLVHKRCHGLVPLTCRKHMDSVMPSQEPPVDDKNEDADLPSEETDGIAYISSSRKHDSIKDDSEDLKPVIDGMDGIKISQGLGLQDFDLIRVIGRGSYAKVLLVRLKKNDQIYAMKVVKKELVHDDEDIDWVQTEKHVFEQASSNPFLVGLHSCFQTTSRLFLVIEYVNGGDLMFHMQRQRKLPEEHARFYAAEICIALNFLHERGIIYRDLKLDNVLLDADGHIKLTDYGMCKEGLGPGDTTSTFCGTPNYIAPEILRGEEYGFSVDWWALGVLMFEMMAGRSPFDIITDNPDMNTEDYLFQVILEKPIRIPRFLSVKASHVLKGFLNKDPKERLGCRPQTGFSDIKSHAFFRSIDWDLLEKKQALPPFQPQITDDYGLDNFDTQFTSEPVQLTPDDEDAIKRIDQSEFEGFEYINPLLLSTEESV

[9] = biological target: Ribosomal protein S6 kinase beta-1 (Homo sapiens) (UniProt P23443); experiment: Inhibition of S6K1 (unknown origin) at 1 uM relative to control
In short: (§3)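 Single-concentration screen across a panel of 59 protein kinases, with each compound tested at one fixed concentration. The read-out is residual kinase activity relative to control. Panel results are also condensed into a rescaled geometric mean (RGM) selectivity score.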

[10] = biological target: Tyrosine-protein kinase SYK (Homo sapiens) (UniProt P43405); experiment: Inhibition of SYK (unknown origin) at 1 uM relative to control; in short: as §3

Sequence of Mitogen-activated protein kinase 3 (Homo sapiens) (P27361 whole entry): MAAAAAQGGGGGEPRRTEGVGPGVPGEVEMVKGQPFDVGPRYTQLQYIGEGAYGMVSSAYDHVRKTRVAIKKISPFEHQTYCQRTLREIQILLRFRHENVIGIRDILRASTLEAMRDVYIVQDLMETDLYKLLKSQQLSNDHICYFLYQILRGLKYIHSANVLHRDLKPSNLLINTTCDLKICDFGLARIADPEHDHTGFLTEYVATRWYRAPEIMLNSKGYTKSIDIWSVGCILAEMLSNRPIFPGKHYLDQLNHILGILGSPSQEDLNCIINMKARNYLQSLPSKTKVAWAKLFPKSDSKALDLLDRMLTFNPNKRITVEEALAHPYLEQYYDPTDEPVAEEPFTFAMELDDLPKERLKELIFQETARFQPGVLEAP
Sequence of Ribosomal protein S6 kinase beta-1 (Homo sapiens) (P23443 whole entry, looked up): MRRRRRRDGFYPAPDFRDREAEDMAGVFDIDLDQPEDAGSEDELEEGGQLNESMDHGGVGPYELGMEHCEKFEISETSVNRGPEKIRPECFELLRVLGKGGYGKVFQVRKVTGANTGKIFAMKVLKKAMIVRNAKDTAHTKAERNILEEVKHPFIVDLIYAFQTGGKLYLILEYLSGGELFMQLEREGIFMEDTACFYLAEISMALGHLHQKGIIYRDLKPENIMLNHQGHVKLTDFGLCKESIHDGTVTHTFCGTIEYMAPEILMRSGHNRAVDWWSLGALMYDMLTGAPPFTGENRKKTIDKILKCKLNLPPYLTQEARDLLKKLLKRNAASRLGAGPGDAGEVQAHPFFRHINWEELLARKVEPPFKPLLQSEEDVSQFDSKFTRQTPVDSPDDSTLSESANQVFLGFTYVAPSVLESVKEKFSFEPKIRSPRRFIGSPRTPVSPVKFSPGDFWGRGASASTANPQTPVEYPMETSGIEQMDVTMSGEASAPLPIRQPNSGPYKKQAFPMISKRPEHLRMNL
Sequence of Mitogen-activated protein kinase 8 (Homo sapiens) (P45983 whole entry): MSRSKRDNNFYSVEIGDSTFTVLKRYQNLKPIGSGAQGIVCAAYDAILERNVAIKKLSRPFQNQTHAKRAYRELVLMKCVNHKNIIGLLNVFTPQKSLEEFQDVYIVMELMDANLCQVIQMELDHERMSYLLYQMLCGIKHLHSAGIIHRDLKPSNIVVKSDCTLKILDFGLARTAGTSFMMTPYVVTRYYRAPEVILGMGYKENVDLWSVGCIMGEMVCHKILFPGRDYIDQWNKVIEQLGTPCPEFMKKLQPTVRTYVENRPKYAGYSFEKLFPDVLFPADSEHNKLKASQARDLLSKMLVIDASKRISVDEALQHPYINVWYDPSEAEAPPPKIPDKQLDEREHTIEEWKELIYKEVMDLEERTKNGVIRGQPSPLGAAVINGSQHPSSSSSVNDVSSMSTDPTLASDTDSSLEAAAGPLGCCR
Sequence of Homeodomain-interacting protein kinase 2 (Homo sapiens) (Q9H2X6 whole entry, looked up): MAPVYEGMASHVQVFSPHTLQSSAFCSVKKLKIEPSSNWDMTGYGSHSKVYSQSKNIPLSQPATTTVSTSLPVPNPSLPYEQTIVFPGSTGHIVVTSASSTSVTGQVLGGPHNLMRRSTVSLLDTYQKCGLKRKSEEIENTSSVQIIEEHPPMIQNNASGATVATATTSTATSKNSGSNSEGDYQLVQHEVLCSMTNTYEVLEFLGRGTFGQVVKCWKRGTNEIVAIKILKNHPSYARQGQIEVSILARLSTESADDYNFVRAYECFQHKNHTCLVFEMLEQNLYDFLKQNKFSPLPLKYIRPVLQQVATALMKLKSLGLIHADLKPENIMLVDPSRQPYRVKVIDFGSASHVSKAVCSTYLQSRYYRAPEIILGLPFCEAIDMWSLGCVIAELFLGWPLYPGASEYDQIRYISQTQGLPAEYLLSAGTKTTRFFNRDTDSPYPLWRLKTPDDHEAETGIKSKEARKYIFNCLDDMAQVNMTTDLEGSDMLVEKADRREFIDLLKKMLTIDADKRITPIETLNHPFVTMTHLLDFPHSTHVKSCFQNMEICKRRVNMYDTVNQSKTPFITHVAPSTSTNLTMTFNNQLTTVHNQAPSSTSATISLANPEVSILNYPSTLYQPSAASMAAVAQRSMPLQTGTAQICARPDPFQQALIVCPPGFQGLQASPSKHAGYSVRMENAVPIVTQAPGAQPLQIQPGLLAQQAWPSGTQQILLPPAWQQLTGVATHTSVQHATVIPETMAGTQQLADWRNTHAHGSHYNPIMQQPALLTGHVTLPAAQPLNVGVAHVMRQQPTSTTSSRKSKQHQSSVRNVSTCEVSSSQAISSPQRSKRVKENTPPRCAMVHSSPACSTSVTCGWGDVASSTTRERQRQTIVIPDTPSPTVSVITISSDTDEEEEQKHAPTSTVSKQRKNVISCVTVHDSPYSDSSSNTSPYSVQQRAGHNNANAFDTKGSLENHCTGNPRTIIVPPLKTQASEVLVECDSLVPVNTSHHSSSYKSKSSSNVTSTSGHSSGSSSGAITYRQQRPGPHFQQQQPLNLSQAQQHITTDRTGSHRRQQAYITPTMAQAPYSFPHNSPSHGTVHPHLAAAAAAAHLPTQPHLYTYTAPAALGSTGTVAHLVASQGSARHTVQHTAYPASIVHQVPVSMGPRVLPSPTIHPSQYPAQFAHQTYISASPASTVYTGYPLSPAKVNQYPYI
Sequence of Serine/threonine-protein kinase Nek6 (Homo sapiens) (Q9HC98 whole entry): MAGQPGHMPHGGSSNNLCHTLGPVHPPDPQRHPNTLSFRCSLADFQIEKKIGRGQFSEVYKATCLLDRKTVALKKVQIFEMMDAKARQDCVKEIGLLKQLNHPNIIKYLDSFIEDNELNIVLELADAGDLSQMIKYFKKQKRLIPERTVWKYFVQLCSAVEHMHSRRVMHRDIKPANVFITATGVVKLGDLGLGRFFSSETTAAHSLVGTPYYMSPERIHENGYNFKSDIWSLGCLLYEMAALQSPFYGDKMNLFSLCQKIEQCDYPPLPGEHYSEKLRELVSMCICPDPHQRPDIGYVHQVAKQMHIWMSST

Compound | inhibition [1] [%] | inhibition [2] [%] | inhibition [3] [%] | inhibition [4] [%] | inhibition [5] [%] | inhibition [6] [%] | inhibition [7] [%] | inhibition [8] [%] | inhibition [9] [%] | inhibition [10] [%]
CC(C)n1cc(-c2n[nH]c3ccnc(OC4CCOCC4)c23)cn1 | 5 | 28 | 9 | 3 | 27 | 40 | 0 | 14 | 16 | 0
c1cc(-c2n[nH]c3ccnc(OC4CCOCC4)c23)cc(N2CCOCC2)n1 | 0 | 37 | 6 | 0 | 47 | 7 | 0 | 1 | 0 | 0
